Laboratory results taken from PMC11847724 (Neoplasia (New York, N.Y.), 2025).
Read-outs that look alike come from different tables or passages of the source.

Test system: participants with advanced or metastatic solid tumors
Type: in vivo, human
Method in brief: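 Open-label, first-in-human 3 + 3 escalation in adults with recurrent, locally advanced or metastatic solid tumors lacking standard therapy. Test compound was given orally once daily from 25 up to 700 mg/day (modified Fibonacci steps) in 28-day cycles for 6 to 8 cycles, with no intrapatient escalation. The safety population was everyone dosed at least once. AEs were coded by MedDRA and graded by NCI CTCAE v4.03. DLT was assessed in cycle 1, and MTD was the highest dose with DLT in under one-third of a cohort.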

Structure (SMILES): CNC(=O)c1ccccc1Nc1nc(Nc2ccc3c(c2OC)CCC[C@H](N2CCN(CCO)CC2)C3)ncc1Cl [ESK-440]
- AE: Cough (25 mg/day (n = 3)): 1 (33) Number (%) of participants
- AE: Decreased appetite (25 mg/day (n = 3)): 0 Number (%) of participants
- AE: Diarrhea (25 mg/day (n = 3)): 1 (33) Number (%) of participants
- AE: Edema peripheral (25 mg/day (n = 3)): 0 Number (%) of participants
- AE: Fatigue (25 mg/day (n = 3)): 0 Number (%) of participants
- AE: Nausea (25 mg/day (n = 3)): 1 (33) Number (%) of participants
- AE: Pyrexia (25 mg/day (n = 3)): 0 Number (%) of participants
- AE: Vomiting (25 mg/day (n = 3)): 0 Number (%) of participants
- Any AE (25 mg/day (n = 3)): 3 (100) Number (%) of participants
- Deaths (25 mg/day (n = 3)): 1 (33) Number (%) of participants
- Grade 3-5 AE (25 mg/day (n = 3)): 3 (100) Number (%) of participants
- Other serious AEs (25 mg/day (n = 3)): 2 (67) Number (%) of participants
- Treatment-related AE (25 mg/day (n = 3)): 1 (33) Number (%) of participants
- Withdrawn from treatment due to AE (25 mg/day (n = 3)): 1 (33) Number (%) of participants
- AE: Cough (50 mg/day (n = 3)): 0 Number (%) of participants
- AE: Decreased appetite (50 mg/day (n = 3)): 0 Number (%) of participants
- AE: Diarrhea (50 mg/day (n = 3)): 0 Number (%) of participants
- AE: Edema peripheral (50 mg/day (n = 3)): 0 Number (%) of participants
- AE: Fatigue (50 mg/day (n = 3)): 1 (33) Number (%) of participants
- AE: Nausea (50 mg/day (n = 3)): 1 (33) Number (%) of participants
- AE: Pyrexia (50 mg/day (n = 3)): 1 (33) Number (%) of participants
- AE: Vomiting (50 mg/day (n = 3)): 0 Number (%) of participants
- Any AE (50 mg/day (n = 3)): 2 (67) Number (%) of participants
- Deaths (50 mg/day (n = 3)): 0 Number (%) of participants
- Grade 3-5 AE (50 mg/day (n = 3)): 1 (33) Number (%) of participants
- Other serious AEs (50 mg/day (n = 3)): 1 (33) Number (%) of participants
- Treatment-related AE (50 mg/day (n = 3)): 1 (33) Number (%) of participants
- Withdrawn from treatment due to AE (50 mg/day (n = 3)): 0 Number (%) of participants
- AE: Cough (100 mg/day (n = 4)): 0 Number (%) of participants
- AE: Decreased appetite (100 mg/day (n = 4)): 0 Number (%) of participants
- AE: Diarrhea (100 mg/day (n = 4)): 0 Number (%) of participants
- AE: Edema peripheral (100 mg/day (n = 4)): 1 (25) Number (%) of participants
- AE: Fatigue (100 mg/day (n = 4)): 3 (75) Number (%) of participants
- AE: Nausea (100 mg/day (n = 4)): 0 Number (%) of participants
- AE: Pyrexia (100 mg/day (n = 4)): 1 (25) Number (%) of participants
- AE: Vomiting (100 mg/day (n = 4)): 0 Number (%) of participants
- Any AE (100 mg/day (n = 4)): 4 (100) Number (%) of participants
- Deaths (100 mg/day (n = 4)): 1 (25) Number (%) of participants
- Grade 3-5 AE (100 mg/day (n = 4)): 2 (50) Number (%) of participants
- Other serious AEs (100 mg/day (n = 4)): 2 (50) Number (%) of participants
- Treatment-related AE (100 mg/day (n = 4)): 2 (50) Number (%) of participants
- Withdrawn from treatment due to AE (100 mg/day (n = 4)): 1 (25) Number (%) of participants
- AE: Cough (150 mg/day (n = 3)): 1 (33) Number (%) of participants
- AE: Decreased appetite (150 mg/day (n = 3)): 1 (33) Number (%) of participants
- AE: Diarrhea (150 mg/day (n = 3)): 1 (33) Number (%) of participants
- AE: Edema peripheral (150 mg/day (n = 3)): 1 (33) Number (%) of participants
- AE: Fatigue (150 mg/day (n = 3)): 2 (67) Number (%) of participants
- AE: Nausea (150 mg/day (n = 3)): 0 Number (%) of participants
- AE: Pyrexia (150 mg/day (n = 3)): 1 (33) Number (%) of participants
- AE: Vomiting (150 mg/day (n = 3)): 0 Number (%) of participants
- Any AE (150 mg/day (n = 3)): 3 (100) Number (%) of participants
- Deaths (150 mg/day (n = 3)): 0 Number (%) of participants
- Grade 3-5 AE (150 mg/day (n = 3)): 1 (33) Number (%) of participants
- Other serious AEs (150 mg/day (n = 3)): 1 (33) Number (%) of participants
- Treatment-related AE (150 mg/day (n = 3)): 3 (100) Number (%) of participants
- Withdrawn from treatment due to AE (150 mg/day (n = 3)): 0 Number (%) of participants
- AE: Cough (250 mg/day (n = 4)): 1 (25) Number (%) of participants
- AE: Decreased appetite (250 mg/day (n = 4)): 2 (50) Number (%) of participants
- AE: Diarrhea (250 mg/day (n = 4)): 2 (50) Number (%) of participants
- AE: Edema peripheral (250 mg/day (n = 4)): 2 (50) Number (%) of participants
- AE: Fatigue (250 mg/day (n = 4)): 3 (75) Number (%) of participants
- AE: Nausea (250 mg/day (n = 4)): 3 (75) Number (%) of participants
- AE: Pyrexia (250 mg/day (n = 4)): 0 Number (%) of participants
- AE: Vomiting (250 mg/day (n = 4)): 3 (75) Number (%) of participants
- Any AE (250 mg/day (n = 4)): 4 (100) Number (%) of participants
- Deaths (250 mg/day (n = 4)): 1 (25) Number (%) of participants
- Grade 3-5 AE (250 mg/day (n = 4)): 1 (25) Number (%) of participants
- Other serious AEs (250 mg/day (n = 4)): 1 (25) Number (%) of participants
- Treatment-related AE (250 mg/day (n = 4)): 4 (100) Number (%) of participants
- Withdrawn from treatment due to AE (250 mg/day (n = 4)): 0 Number (%) of participants
- AE: Cough (350 mg/day (n = 4)): 1 (25) Number (%) of participants
- AE: Decreased appetite (350 mg/day (n = 4)): 2 (50) Number (%) of participants
- AE: Diarrhea (350 mg/day (n = 4)): 1 (25) Number (%) of participants
- AE: Edema peripheral (350 mg/day (n = 4)): 0 Number (%) of participants
- AE: Fatigue (350 mg/day (n = 4)): 2 (50) Number (%) of participants
- AE: Nausea (350 mg/day (n = 4)): 2 (50) Number (%) of participants
